# Assay results taken from ChEMBL document CHEMBL1141749, “Nitrogen-containing compounds from Salvia miltiorrhiza” (2005).
# Tested on: OVCAR-3
# Assay: Cytotoxicity against human OVCAR-3 cells by MTT assay
# Type: functional
# Details: not given
# How it was run: (§1)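 MTT colorimetric read-out. The value is reported as CD50.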
row,Structure (SMILES),Activity
1,Cc1nc2c(o1)c1c(C)coc1c1ccc3c(c12)CCCC3(C)C [SALVIANEN],Dose-dependent effect

# Same assay, conditions: read-out: CD50 (the source's name)
row,Structure (SMILES),CC50
1,C[C@H]1COC2=C1C(=O)C(=O)c1c2ccc2c1CCCC2(C)C [CRYPTOTANSHINONE],9.12 µM
2,Cc1nc2c3c(c4ccc5c(c4c2o1)CCCC5(C)C)OCC3C (stereo unspecified),126 µM
3,Cc1coc2c1C(=O)C(=O)c1c-2ccc2c1CCCC2(C)C [TANSHINONE IIA],9.52 µM
4,CC(C)C1=Cc2ccc3c4c([nH]c(c24)C1=O)C(=O)CC3(C)C [SALVIADIONE],169 µM
5,Cc1nc2c(o1)c1c(C)coc1c1ccc3c(c12)CCCC3(C)C [SALVIANEN],39.5 µM
6,Cc1nc2c(o1)c1c3c(ccc1c1occ(C)c21)C(C)(C)CCC3 [NEOSALVIANEN],74.6 µM

# Tested on: HeLa
# Assay: Cytotoxicity against human HeLa cells by MTT assay
# Type: functional
# Details: not given
# How it was run: as §1
row,Structure (SMILES),Activity
1,Cc1nc2c(o1)c1c(C)coc1c1ccc3c(c12)CCCC3(C)C [SALVIANEN],Dose-dependent effect

# Same assay, conditions: read-out: CD50 (the source's name)
row,Structure (SMILES),CC50
1,C[C@H]1COC2=C1C(=O)C(=O)c1c2ccc2c1CCCC2(C)C [CRYPTOTANSHINONE],17.2 µM
2,Cc1nc2c3c(c4ccc5c(c4c2o1)CCCC5(C)C)OCC3C (stereo unspecified),108 µM
3,Cc1coc2c1C(=O)C(=O)c1c-2ccc2c1CCCC2(C)C [TANSHINONE IIA],8.5 µM
4,CC(C)C1=Cc2ccc3c4c([nH]c(c24)C1=O)C(=O)CC3(C)C [SALVIADIONE],178 µM
5,Cc1nc2c(o1)c1c(C)coc1c1ccc3c(c12)CCCC3(C)C [SALVIANEN],32.3 µM
6,Cc1nc2c(o1)c1c3c(ccc1c1occ(C)c21)C(C)(C)CCC3 [NEOSALVIANEN],63.9 µM

# Tested on: HepG2
# Assay: Cytotoxicity against human HepG2 cells by MTT assay
# Type: functional
# Details: not given
# How it was run: as §1
row,Structure (SMILES),Activity
1,Cc1nc2c(o1)c1c(C)coc1c1ccc3c(c12)CCCC3(C)C [SALVIANEN],Dose-dependent effect

# Same assay, conditions: read-out: CD50 (the source's name)
row,Structure (SMILES),CC50
1,C[C@H]1COC2=C1C(=O)C(=O)c1c2ccc2c1CCCC2(C)C [CRYPTOTANSHINONE],29.7 µM
2,Cc1nc2c3c(c4ccc5c(c4c2o1)CCCC5(C)C)OCC3C (stereo unspecified),121 µM
3,Cc1coc2c1C(=O)C(=O)c1c-2ccc2c1CCCC2(C)C [TANSHINONE IIA],26.5 µM
4,CC(C)C1=Cc2ccc3c4c([nH]c(c24)C1=O)C(=O)CC3(C)C [SALVIADIONE],137 µM
5,Cc1nc2c(o1)c1c(C)coc1c1ccc3c(c12)CCCC3(C)C [SALVIANEN],30.4 µM
6,Cc1nc2c(o1)c1c3c(ccc1c1occ(C)c21)C(C)(C)CCC3 [NEOSALVIANEN],59.2 µM
